High-throughput results deposited in PubChem BioAssay by The Scripps Research Institute Molecular Screening Center.
The list is not random: actives were taken first. Their share in the collection is about 1.8%.
M4 antag: human M4 muscarinic receptor antagonists, primary screen, CHO cells, Fluo-8 calcium fluorescence; Muscarinic acetylcholine receptor M4 (Homo sapiens), P08173; CHO-hM4 cells, ACh EC80; inhibition, % at 3 µM; 360,000 compounds, 0.73% hits;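 active = inhibition above its plate's cutoff, the mean inhibition of sample wells plus 3 SD, cut at about 27% in these data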
Target sequence (P08173 whole entry, looked up): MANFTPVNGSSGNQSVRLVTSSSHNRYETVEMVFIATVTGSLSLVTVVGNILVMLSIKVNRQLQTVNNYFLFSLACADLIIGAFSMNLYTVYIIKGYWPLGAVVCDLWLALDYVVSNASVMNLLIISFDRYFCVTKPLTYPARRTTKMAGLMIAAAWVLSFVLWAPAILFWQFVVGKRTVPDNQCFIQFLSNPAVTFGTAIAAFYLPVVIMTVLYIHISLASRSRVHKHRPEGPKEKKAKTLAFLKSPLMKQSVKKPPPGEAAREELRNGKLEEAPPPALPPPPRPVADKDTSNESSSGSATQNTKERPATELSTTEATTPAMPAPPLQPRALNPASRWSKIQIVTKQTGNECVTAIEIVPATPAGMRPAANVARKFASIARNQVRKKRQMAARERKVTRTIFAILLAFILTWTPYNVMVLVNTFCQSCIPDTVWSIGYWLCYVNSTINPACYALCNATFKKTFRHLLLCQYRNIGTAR
CHRM4 PAM: human M4 muscarinic receptor positive allosteric modulators, primary screen, CHO-K1 cells, Fluo-8 calcium fluorescence. Muscarinic acetylcholine receptor M4 (Homo sapiens), P08173. CHO-K1 hM4/Gqi5, ACh EC20; 0% = ACh EC20, 100% = maximal ACh. activation, % at 3 µM. 360,000 compounds, 0.4% hits. AID 624126, 2012;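 active = activation above its plate's cutoff, the mean activation of sample wells plus 3 SD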
CHRM4 agonist: human M4 muscarinic receptor agonists, primary screen, CHO-K1 cells, Fluo-8 calcium fluorescence | Muscarinic acetylcholine receptor M4 (Homo sapiens), P08173 | CHO-K1 hM4/Gqi5; vehicle 0%, full acetylcholine response 100% | 360,000 compounds, 0.14% hits | activation, % at 3 µM;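 active = activation above the run mean over all test wells plus 3 SD, cut at about 32% in these data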;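 also: peak over basal fluorescence ratio per well then scaled between controls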
M5 PAM: human M5 muscarinic receptor positive allosteric modulators, primary screen, CHO-K1 cells, Fluo-8 calcium fluorescence; Muscarinic acetylcholine receptor M5 (Homo sapiens), P08912; CHO-K1 hM5, ACh EC20 PAM; 0% = ACh EC20, 100% = ACh EC100; activation, % at 3 µM; 360,000 compounds, 0.3% hits;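 active = activation above the run cutoff, the mean activation of all test compounds plus 3 SD, cut at about 18% in these data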
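Assay system: CHO-K1 hM5 cells / Incubation: Fluo-8 loading 80 min at 37 °C plus 30 min room temperature / Technique: Fluo-8 calcium dye fluorescence, kinetic read / Repeats: single replicate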
CHRM5 antagonist: human M5 muscarinic receptor antagonists, primary screen, CHO cells, Fluo-8 calcium fluorescence; Muscarinic acetylcholine receptor M5 (Homo sapiens), P08912; CHO-hM5 cells, ACh EC80; inhibition, % at 3 µM; 360,000 compounds, 0.59% hits;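 active = inhibition above a per-plate cutoff, the mean of that plate's test compounds plus 3 SD, cut at about 27% in these data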
M5 ag: human M5 muscarinic receptor agonists, primary screen, CHO-K1 cells, Fluo-8 calcium fluorescence; Muscarinic acetylcholine receptor M5 (Homo sapiens), P08912; CHO-K1 hM5 cells; 0% DMSO wells, 100% maximal acetylcholine response; activation, % at 3 µM; 360,000 compounds, 0.19% hits;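 active = activation above the run's mean over test compounds plus 3 SD, cut at about 23% in these data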;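 also: signal is peak over basal fluorescence ratio across the kinetic read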
Large screens that a line does not name were inactive.

CCN(CC(=O)Nc1ccccc1OC)C(=O)CC1CCCC1	none
CCNC(=O)N(C)c1c(CC)nc2ccc(C(=O)Nc3cccc(OCC(=O)N(C)C)c3)cn12	none
CC(=O)Nc1cccc(C(=O)N2CCN(Cc3ccccc3)CC2)c1	CHRM4 PAM 20
CCOC(=O)Cc1csc(SCC(=O)NC2CCC(C)CC2)n1 (configuration not stated)	CHRM4 PAM 20
CC(C)C(=O)NCCn1ccc2ccccc21	CHRM4 PAM 30
CC1(C)SC2C(C(=O)O)N=C(Cc3ccccc3)N2C1C(=O)O (configuration not stated)	none
CCC(=O)Nc1ccc(C(=O)CN2C(=O)NC3(CCCCCC3)C2=O)cc1	none
CCN1CCCC1CNC(=O)c1ccc(Sc2ccccc2Cl)c([N+](=O)[O-])c1 (configuration not stated)	M4 antag 96.9
Nc1nc2ccccc2n1S(=O)(=O)c1ccc(Cl)cc1	M4 antag 52, CHRM5 antagonist 40
CCN(CC)c1ccc(/C=C2\SC(=O)N(C(C)C)C2=O)o1	M4 antag 41
Cc1cccc(-c2nc(CSc3nc4c(c(=O)[nH]3)CCC4)c(C)o2)c1	CHRM4 PAM 20.0
Cc1cc(NC(=O)CSc2ccc3nnc(CCNC(=O)c4ccccc4)n3n2)no1	CHRM4 PAM 30.4
O=C(C[C@H]1C/C=C\C[C@H](Cc2ccc(F)cc2)C(=O)O[C@@H](c2ccccc2)CNC1=O)N[C@H](CO)Cc1ccccc1	CHRM4 agonist 39
c1ccc2sc(-c3ccncc3)nc2c1	M5 PAM 32, CHRM5 antagonist 28
Cc1nn(-c2ccccc2)c(C)c1NC(=O)COC(=O)c1cc(Br)ccc1O	M4 antag 31
CC(C)(C)c1nnc(NC(=O)C2CC(=O)N(CCc3ccc(F)cc3)C2)s1 (configuration not stated)	none
CC(C)c1ccc(NC(=O)Cn2c(=O)oc3ccccc32)cc1	none
Cc1ccccc1N1C(=O)c2cccc3c(N(C)CCO)ccc(c23)C1=O	none
Cc1ccc2nc(C3CCCN3Cc3nc(CCC(C)C)no3)[nH]c2c1 (configuration not stated)	none
CS(=O)(=O)c1sc(C#N)c2c1C(=O)CC(c1ccccc1)C2 (configuration not stated)	M4 antag 76, CHRM5 antagonist 31
O=C1NC[C@H](c2ccccc2)OC(=O)[C@@H](Cc2ccc(F)cc2)CC/C=C/C[C@H]1CC(=O)N(CCO)Cc1ccccc1	none
CCOc1cc(C2NC(=O)NC(C)=C2C(=O)OCC2CCCCC2)ccc1O (configuration not stated)	CHRM5 antagonist 28.9
CC(C)[C@H](NC(=O)c1ccccc1)C(=O)OCC(=O)N1CCCc2ccccc21	none
CCN(CC)CCCn1c2c(c(SCC(=O)Nc3ccc(OC(F)(F)F)cc3)nc1=O)CCC2	none
O=c1c2cc3c(=O)n(-c4ccccc4O)c(=O)c3cc2c(=O)n1-c1ccccc1O	none
CCN(CC)CCCCN1c2ccccc2Sc2ccccc21	M4 antag 73.1, CHRM5 antagonist 88.5
CCN1CCN(CC(=O)Nc2ccc3c(c2)OCO3)C(=O)C1=O	none
Cc1cccc(NC(=O)c2oc3ccc(S(=O)(=O)N4CCOCC4)cc3c2C)c1C	M4 antag 28.7
CCc1nc2ccc(C(=O)Nc3cccc(OCC(=O)N(C)C)c3)cn2c1N(CC)CCOC	none
COCCNC(=O)CCc1nnc2ccc(N3CCC(C)CC3)nn12	none
CCOC(=O)C1(CCCc2ccccc2)CCN(C(=O)CSC)CC1	none
C[C@@H](NC(=O)c1nc[nH]c1C(=O)NCC(=O)OCc1ccccc1)c1ccccc1	CHRM5 antagonist 27.8
NC(=O)N/N=C/c1c(F)cccc1F	CHRM4 PAM 23.0
CN1CCCN(C(c2ccccc2)c2ccc(Cl)cc2)CC1 (configuration not stated)	M4 antag 82.9, CHRM5 antagonist 99.2
CC(NC(=O)c1ccc(NC2=NC3CS(=O)(=O)CC3S2)cc1)c1ccccc1 (configuration not stated)	M4 antag 94.4
N=C(N)c1ccc(O)cc1	CHRM4 PAM 28
CN[C@@H](C)C(=O)NC[C@H]1O[C@@H](n2cnc3c(N)ncnc32)[C@H](O)[C@@H]1O	none
O=C(CC(c1ccccc1)c1cc(Cl)ccc1O)N1CCCC1 (configuration not stated)	none
O=C(O)c1cccc(Cn2c(Cl)c(/C=N/NC(=O)c3cccc(O)c3)sc2=O)c1	M4 antag 33.1
Cc1ccc(S(=O)(=O)NCc2cc(=O)n(C)c(=O)n2C)cc1C	none
CC(=NNC(=O)c1ccncc1)c1ccc(O)cc1O	M5 PAM 22
O=C(CN1CCOCC1)NCCc1ccccc1	CHRM4 PAM 24
COC(=O)CNc1nc(Cl)nc(Nc2ccc(C)cc2)n1	none
CCOc1ccccc1NC(=O)CSc1nnc(NC(=O)c2ccco2)s1	CHRM4 PAM 22
CN(C)C(CNC(=O)c1ccc(-c2ccccc2)cc1)c1ccccc1 (configuration not stated)	none
CCCCOc1ccc(S(=O)(=O)NC(=O)C2(C)CCN2C(=O)c2c(C)noc2C)cc1 (configuration not stated)	CHRM4 PAM 19
Cc1ccc(C)c(NS(=O)(=O)c2c(C)nn(C)c2C)c1	none
COc1cc(Cl)cc2c1Sc1ccccc1/C2=C/CCN(C)C	CHRM5 antagonist 36
CCN1CCN(c2ncnc3scc(-c4ccc(C)c(C)c4)c23)CC1	M4 antag 27, CHRM5 antagonist 46
CCCCNc1cc(C)nc(NCc2ccccc2)n1	M4 antag 32.6, CHRM5 antagonist 32.7
COC(=O)C1C2C=CC3(CN(Cc4cccs4)C(=O)C13)O2 (configuration not stated)	M5 PAM 21
CC(=O)c1cc2c(cc1NS(=O)(=O)c1cccc(C(=O)O)c1)OCO2	none
COc1cccc(CN(C)C(=O)C(Cc2ccccc2)NC(=O)c2ccccc2)c1OC (configuration not stated)	none
CC(O/N=C(\N)c1ccccc1)C(=O)Nc1cccc(C(F)(F)F)c1 (configuration not stated)	none
N#Cc1ccccc1S(=O)(=O)N1CCN(Cc2cc3c(cc2Br)OCCO3)CC1	none
